Each block holds one compound with its values, some of them ahead of it. Calls of active or inactive are those of the source. The rule behind the calls is not given here.
Columns and labels:
Melanocortin receptor 4 [1] = molecular target: T1, Melanocortin receptor 4 (Homo sapiens, UniProt P32245); assay: Inhibition of human MC4R expressed in HEK293 cells assessed as cAMP accumulation by chemiluminescent immunoassay; assay type: functional, cell-based
Melanocortin receptor 4 [2] = molecular target: T1, Melanocortin receptor 4; assay: Displacement of Eu-NDP-alpha-MSH from human MC4R expressed in HEK293 cells by time resolved fluorescence binding assay relative to multimer 1M; assay type: cell-based
How it was run: (§1)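 Competition binding on HEK293 cells transfected to overexpress MC4R, against europium-labelled NDP-α-MSH tracer, read by time-resolved fluorescence. IC50 values are averaged from four experiments run in quadruplicate. Relative potency is expressed against the monovalent ligand.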

HEK293 [3] = assay: Drug uptake in human HEK293 cells assessed as localization at cell surface measured after 90 mins of incubation by FM 1-43 dye-microscopy; assay type: ADME, cell-based
How it was run: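 Ligands were Cy5-labelled through a triarginine linker and incubated with cells for 90 min. The membrane probe FM 1-43 was added two minutes before image acquisition. Membrane localization was assessed by epifluorescence microscopy.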

HEK293 [4] = assay: Drug uptake in human HEK293 cells assessed as localization measured at 3 mins of incubation by FM 1-43 dye-microscopy; assay type: ADME, cell-based; conditions: hek293, 0.05 h
HEK293 [5] = assay: Cytotoxicity against human HEK293 cells assessed as cell viability at 1 uM upto 48 hrs; assay type: cell-based; conditions: hek293, 48 h
How it was run: (§2)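 Cell viability was measured at three concentrations and three incubation times, up to 48 h. Values are expressed as % of untreated control and are the average of three independent experiments run in triplicate.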

HEK293 [6] = assay: Cytotoxicity against human HEK293 cells assessed as cell viability at 10 uM upto 2 days; assay type: cell-based; conditions: hek293, 48 h; how it was run: as §2
Melanocortin receptor 4 [7] = molecular target: T1, Melanocortin receptor 4; assay: Displacement of Eu-NDP-alpha-MSH from human MC4R expressed in HEK293 cells by time resolved fluorescence binding assay; assay type: cell-based; how it was run: as §1

T1 sequence (P32245 whole entry): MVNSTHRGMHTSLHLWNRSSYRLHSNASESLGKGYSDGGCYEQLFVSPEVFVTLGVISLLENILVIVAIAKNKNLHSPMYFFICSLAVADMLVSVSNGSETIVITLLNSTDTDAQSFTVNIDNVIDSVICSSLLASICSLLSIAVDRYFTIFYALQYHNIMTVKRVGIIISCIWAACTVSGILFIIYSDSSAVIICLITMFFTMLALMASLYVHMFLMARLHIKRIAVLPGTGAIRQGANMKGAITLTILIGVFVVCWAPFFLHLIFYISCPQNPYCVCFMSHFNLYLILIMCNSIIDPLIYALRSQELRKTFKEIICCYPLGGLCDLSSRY

SMILES: N=C(N)NCCC[C@H](NC(=O)[C@@H](Cc1ccccc1)NC(=O)[C@H](Cc1cnc[nH]1)NC(=O)CCc1cn(CC(=O)NCCCC(CCCNC(=O)Cn2cc(CCC(=O)N[C@@H](Cc3cnc[nH]3)C(=O)N[C@H](Cc3ccccc3)C(=O)N[C@@H](CCCNC(=N)N)C(=O)N[C@@H](Cc3c[nH]c4ccccc34)C(N)=O)nn2)(NC(=O)CNC(=O)Cn2cc(CCC(=O)N[C@@H](Cc3cnc[nH]3)C(=O)N[C@H](Cc3ccccc3)C(=O)N[C@@H](CCCNC(=N)N)C(=O)N[C@@H](Cc3c[nH]c4ccccc34)C(N)=O)nn2)C(=O)NCCC(N)=O)nn1)C(=O)N[C@@H](Cc1c[nH]c2ccccc12)C(N)=O (stereo not given in full)
Activity (Melanocortin receptor 4 [1]): Active
fold change (FC) (Melanocortin receptor 4 [2]): 350

Drug uptake (HEK293 [3]): Active
Drug uptake (HEK293 [4]): Not Active
SMILES: CC(=O)NCC(=O)NC(CCCNC(=O)CCNC(=O)C(CCCNC(=O)Cn1cc(CCC(=O)N[C@@H](Cc2cnc[nH]2)C(=O)N[C@H](Cc2ccccc2)C(=O)N[C@@H](CCCNC(=N)N)C(=O)N[C@@H](Cc2c[nH]c3ccccc23)C(N)=O)nn1)(CCCNC(=O)Cn1cc(CCC(=O)N[C@@H](Cc2cnc[nH]2)C(=O)N[C@H](Cc2ccccc2)C(=O)N[C@@H](CCCNC(=N)N)C(=O)N[C@@H](Cc2c[nH]c3ccccc23)C(N)=O)nn1)NC(=O)CNC(=O)Cn1cc(CCC(=O)N[C@@H](Cc2cnc[nH]2)C(=O)N[C@H](Cc2ccccc2)C(=O)N[C@@H](CCCNC(=N)N)C(=O)N[C@@H](Cc2c[nH]c3ccccc23)C(N)=O)nn1)(CCCNC(=O)CCNC(=O)C(CCCNC(=O)Cn1cc(CCC(=O)N[C@@H](Cc2cnc[nH]2)C(=O)N[C@H](Cc2ccccc2)C(=O)N[C@@H](CCCNC(=N)N)C(=O)N[C@@H](Cc2c[nH]c3ccccc23)C(N)=O)nn1)(CCCNC(=O)Cn1cc(CCC(=O)N[C@@H](Cc2cnc[nH]2)C(=O)N[C@H](Cc2ccccc2)C(=O)N[C@@H](CCCNC(=N)N)C(=O)N[C@@H](Cc2c[nH]c3ccccc23)C(N)=O)nn1)NC(=O)CNC(=O)Cn1cc(CCC(=O)N[C@@H](Cc2cnc[nH]2)C(=O)N[C@H](Cc2ccccc2)C(=O)N[C@@H](CCCNC(=N)N)C(=O)N[C@@H](Cc2c[nH]c3ccccc23)C(N)=O)nn1)C(=O)NCCC(=O)N[C@H](CCCNC(=N)N)C(=O)N[C@@H](CCCNC(=N)N)C(=O)N[C@H](CCCNC(=N)N)C(=O)N[C@@H](CCCCNC(=O)CCCCC[N+]1=C(/C=C/C=C/C=C2/N(C)c3ccccc3C2(C)C)C(C)(C)c2ccccc21)C(N)=O (stereo not given in full)

Drug uptake (HEK293 [3]): Active
Drug uptake (HEK293 [4]): Not Active
SMILES: CN1/C(=C/C=C/C=C/C2=[N+](CCCCCC(=O)NCCCC[C@H](NC(=O)[C@@H](CCCNC(=N)N)NC(=O)[C@H](CCCNC(=N)N)NC(=O)[C@@H](CCCNC(=N)N)NC(=O)CCNC(=O)C(CCCNC(=O)Cn3cc(CCC(=O)N[C@@H](Cc4cnc[nH]4)C(=O)N[C@H](Cc4ccccc4)C(=O)N[C@@H](CCCNC(=N)N)C(=O)N[C@@H](Cc4c[nH]c5ccccc45)C(N)=O)nn3)(CCCNC(=O)Cn3cc(CCC(=O)N[C@@H](Cc4cnc[nH]4)C(=O)N[C@H](Cc4ccccc4)C(=O)N[C@@H](CCCNC(=N)N)C(=O)N[C@@H](Cc4c[nH]c5ccccc45)C(N)=O)nn3)NC(=O)CNC(=O)Cn3cc(CCC(=O)N[C@@H](Cc4cnc[nH]4)C(=O)N[C@H](Cc4ccccc4)C(=O)N[C@@H](CCCNC(=N)N)C(=O)N[C@@H](Cc4c[nH]c5ccccc45)C(N)=O)nn3)C(N)=O)c3ccccc3C2(C)C)C(C)(C)c2ccccc21 (stereo not given in full)

SMILES: N=C(N)NCCC[C@H](NC(=O)[C@@H](Cc1ccccc1)NC(=O)[C@H](Cc1cnc[nH]1)NC(=O)CCc1cn(CC(=O)NCC(=O)NC(CCCNC(=O)Cn2cc(CCC(=O)N[C@@H](Cc3cnc[nH]3)C(=O)N[C@H](Cc3ccccc3)C(=O)N[C@@H](CCCN=C(N)N)C(=O)N[C@@H](Cc3c[nH]c4ccccc34)C(N)=O)nn2)(CCCNC(=O)Cn2cc(CCC(=O)N[C@@H](Cc3cnc[nH]3)C(=O)N[C@H](Cc3ccccc3)C(=O)N[C@@H](CCCN=C(N)N)C(=O)N[C@@H](Cc3c[nH]c4ccccc34)C(N)=O)nn2)C(=O)NCCC(N)=O)nn1)C(=O)N[C@@H](Cc1c[nH]c2ccccc12)C(N)=O
Activity (HEK293 [5]): Non-toxic
Activity (HEK293 [6]): Non-toxic

Drug uptake (HEK293 [3]): Active
Drug uptake (HEK293 [4]): Not Active
SMILES: CCCC[C@H](NC(=O)[C@H](CO)NC(=O)[C@H](Cc1ccc(O)cc1)NC(=O)[C@H](CO)NC(C)=O)C(=O)N[C@@H](CCC(=O)O)C(=O)N[C@@H](Cc1cnc[nH]1)C(=O)N[C@H](Cc1ccccc1)C(=O)N[C@@H](CCCNC(=N)N)C(=O)N[C@@H](Cc1c[nH]c2ccccc12)C(=O)NCC(=O)N[C@@H](CCCCNC(=O)CCCCC[N+]1=C(/C=C/C=C/C=C2/N(C)c3ccccc3C2(C)C)C(C)(C)c2ccccc21)C(=O)N1CCC[C@H]1C(=O)N[C@H](C(N)=O)C(C)C

SMILES: CC(=O)NCC(=O)NC(CCCNC(=O)CCNC(=O)C(CCCNC(=O)Cn1cc(CCC(=O)N[C@@H](Cc2cnc[nH]2)C(=O)N[C@H](Cc2ccccc2)C(=O)N[C@@H](CCCNC(=N)N)C(=O)N[C@@H](Cc2c[nH]c3ccccc23)C(N)=O)nn1)(CCCNC(=O)Cn1cc(CCC(=O)N[C@@H](Cc2cnc[nH]2)C(=O)N[C@H](Cc2ccccc2)C(=O)N[C@@H](CCCNC(=N)N)C(=O)N[C@@H](Cc2c[nH]c3ccccc23)C(N)=O)nn1)NC(=O)CNC(=O)Cn1cc(CCC(=O)N[C@@H](Cc2cnc[nH]2)C(=O)N[C@H](Cc2ccccc2)C(=O)N[C@@H](CCCNC(=N)N)C(=O)N[C@@H](Cc2c[nH]c3ccccc23)C(N)=O)nn1)(CCCNC(=O)CCNC(=O)C(CCCNC(=O)Cn1cc(CCC(=O)N[C@@H](Cc2cnc[nH]2)C(=O)N[C@H](Cc2ccccc2)C(=O)N[C@@H](CCCNC(=N)N)C(=O)N[C@@H](Cc2c[nH]c3ccccc23)C(N)=O)nn1)(CCCNC(=O)Cn1cc(CCC(=O)N[C@@H](Cc2cnc[nH]2)C(=O)N[C@H](Cc2ccccc2)C(=O)N[C@@H](CCCNC(=N)N)C(=O)N[C@@H](Cc2c[nH]c3ccccc23)C(N)=O)nn1)NC(=O)CNC(=O)Cn1cc(CCC(=O)N[C@@H](Cc2cnc[nH]2)C(=O)N[C@H](Cc2ccccc2)C(=O)N[C@@H](CCCNC(=N)N)C(=O)N[C@@H](Cc2c[nH]c3ccccc23)C(N)=O)nn1)C(=O)NCCC(N)=O (stereo not given in full)
Activity (HEK293 [5]): Non-toxic
Activity (Melanocortin receptor 4 [1]): Active
fold change (FC) (Melanocortin receptor 4 [2]): 104
Activity (HEK293 [6]): Non-toxic

SMILES: CC(=O)NCCCC(CCCNC(C)=O)(NC(=O)CNC(=O)Cn1cc(CCC(=O)N[C@@H](Cc2cnc[nH]2)C(=O)N[C@H](Cc2ccccc2)C(=O)N[C@@H](CCCN=C(N)N)C(=O)N[C@@H](Cc2c[nH]c3ccccc23)C(=O)O)nn1)C(=O)NCCC(N)=O
IC50 (Melanocortin receptor 4 [7]): 4.9 µM

— ChEMBL document CHEMBL2331152, “Multivalent Interactions: Synthesis and Evaluation of Melanotropin Multimers - Tools for Melanoma Targeting” (ACS Med Chem Lett, 2013)
